According to ChEMBL document CHEMBL3865799, “Synthesis of a series of novel dihydroartemisinin monomers and dimers containing chalcone as a linker and their anticancer activity” (Eur J Med Chem, 2016):

What was measured:
[1] = Cytotoxicity against human LS180 cells assessed as cell growth inhibition at 50 uM after 48 hrs by MTT assay; format: functional; settings: LS180, 48 h, read-out: GI
Method in brief: (§1)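 Adherent lines at 70–75% confluence, grown at 37 °C in 5% CO2 with 10% FCS. Exposed 48 h to compound in DMSO (vehicle <0.2% v/v). MTT dye added 3 h before termination; formazan dissolved in DMSO, OD 570 nm with 620 nm reference. Growth inhibition expressed as % of untreated; IC50 taken from the dose series.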

[2] = Cytotoxicity against human HepG2 cells assessed as cell growth inhibition at 50 uM after 48 hrs by MTT assay; format: functional; settings: HepG2, 48 h, read-out: GI; method in brief: as §1
[3] = Cytotoxicity against human PC3 cells assessed as cell growth inhibition at 30 uM after 48 hrs by MTT assay; format: functional; settings: PC-3, 48 h, read-out: GI; method in brief: as §1
[4] = Lipophilicity, log P of the compound; format: physicochemical; settings: octanol/water
[5] = Aqueous solubility of the compound at pH 7; format: physicochemical
[6] = Cytotoxicity against human MIAPaCa2 cells assessed as cell growth inhibition at 50 uM after 48 hrs by MTT assay; format: functional; settings: MIA PaCa-2, 48 h, read-out: GI; method in brief: as §1
[7] = Cytotoxicity against human HL60 cells assessed as cell growth inhibition at 50 uM after 48 hrs by MTT assay; format: functional; settings: HL-60, 48 h, read-out: GI
Method in brief: (§2)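 HL-60 suspension cells, 1.5 × 10^4 per well, grown at 37 °C in 5% CO2 with 10% FCS. Treated 48 h with compound in DMSO (vehicle <0.2% v/v). MTT added 3 h before the end. Formazan dissolved in DMSO and read at 570 nm (reference 620 nm). % growth inhibition computed against untreated cells; IC50 taken from the concentration series.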

[8] = Cytotoxicity against human HL60 cells assessed as cell growth inhibition at 30 uM after 48 hrs by MTT assay; format: functional; settings: HL-60, 48 h, read-out: GI; method in brief: as §2
[9] = Cytotoxicity against human MIAPaCa2 cells assessed as cell growth inhibition at 30 uM after 48 hrs by MTT assay; format: functional; settings: MIA PaCa-2, 48 h, read-out: GI; method in brief: as §1
[10] = Cytotoxicity against human LS180 cells assessed as cell growth inhibition at 30 uM after 48 hrs by MTT assay; format: functional; settings: LS180, 48 h, read-out: GI; method in brief: as §1
[11] = Cytotoxicity against human PC3 cells assessed as cell growth inhibition at 50 uM after 48 hrs by MTT assay; format: functional; settings: PC-3, 48 h, read-out: GI; method in brief: as §1
[12] = Cytotoxicity against human HepG2 cells assessed as cell growth inhibition at 30 uM after 48 hrs by MTT assay; format: functional; settings: HepG2, 48 h, read-out: GI; method in brief: as §1

| Structure (SMILES) | inhibition of growth at 50 µM [1] | inhibition of growth at 50 µM [2] | inhibition of growth at 30 µM [3] | logP [4] | solubility [5] | inhibition of growth at 50 µM [6] | inhibition of growth at 50 µM [7] | inhibition of growth at 30 µM [8] | inhibition of growth at 30 µM [9] | inhibition of growth at 30 µM [10] | inhibition of growth at 50 µM [11] | inhibition of growth at 30 µM [12] |
| --- | --- | --- | --- | --- | --- | --- | --- | --- | --- | --- | --- | --- |
| COc1ccc(/C=C/C(=O)c2ccc(OCCO[C@H]3O[C@@H]4O[C@@]5(C)CC[C@H]6[C@H](C)CC[C@@H]([C@H]3C)[C@@]46OO5)cc2)c(OC)c1OC | 58.5% | 30.1% | 53.3% | 5.34 to 7.45 | < 10 µg/mL | 43.1% | 82.9% | 78.7% | 36.2% | 50.8% | 54.2% | 28.1% |
| C[C@H]1[C@@H](OCCOc2ccc(/C=C/C(=O)c3ccc(Cl)cc3)cc2)O[C@@H]2O[C@@]3(C)CC[C@H]4[C@H](C)CC[C@@H]1[C@@]24OO3 | 45.6% | 25.1% | 38.7% | 5.34 to 7.45 | < 10 µg/mL | 62.8% | 93.2% | 89.4% | 54.4% | 42.1% | 41.8% | 19.7% |
| C[C@H]1[C@@H](OCCOc2ccc(/C=C/C(=O)c3cccc(O)c3)cc2)O[C@@H]2O[C@@]3(C)CC[C@H]4[C@H](C)CC[C@@H]1[C@@]24OO3 | 39.3% | 38.3% | 47.6% | 5.34 to 7.45 | < 10 µg/mL | 51.1% | 76.5% | 77.7% | 44.1% | 31.1% | 49.5% | 33.6% |
| C[C@H]1[C@@H](OCCOc2ccc(C(=O)/C=C/c3c[nH]c4ccccc34)cc2)O[C@@H]2O[C@@]3(C)CC[C@H]4[C@H](C)CC[C@@H]1[C@@]24OO3 | 44.1% | 25.9% | 38.6% | 5.34 to 7.45 | < 10 µg/mL | 49.4% | 91.8% | 89.1% | 49.1% | 41.9% | 39.6% | 21.2% |
| Cc1cc(C(=O)/C=C/c2ccc(OCCO[C@H]3O[C@@H]4O[C@@]5(C)CC[C@H]6[C@H](C)CC[C@@H]([C@H]3C)[C@@]46OO5)cc2)ccc1OCCO[C@H]1O[C@@H]2O[C@@]3(C)CC[C@H]4[C@H](C)CC[C@@H]([C@H]1C)[C@@]24OO3 | 23.5% | 20.7% | 6.4% | 5.34 to 7.45 | < 10 µg/mL | 49.2% | 70.4% | 68.9% | 44.3% | 7.1% | 23.5% | 13.6% |
| C[C@H]1[C@@H](OCCOc2ccc(-c3cc(=O)c4ccc(OCCO[C@H]5O[C@H]6O[C@@]7(C)CC[C@H]8[C@H](C)CC[C@@H]([C@H]5C)[C@@]68OO7)cc4o3)cc2)O[C@H]2O[C@@]3(C)CC[C@H]4[C@H](C)CC[C@@H]1[C@@]24OO3 | 39.7% | 37.7% | 40.6% | 5.34 to 7.45 | < 10 µg/mL | 41.8% | 73.8% | 71.8% | 32.7% | 30.5% | 41.3% | 30.1 to 87.4% |
| COc1ccc(C(=O)/C=C/c2ccc(OCCO[C@H]3O[C@@H]4O[C@@]5(C)CC[C@H]6[C@H](C)CC[C@@H]([C@H]3C)[C@@]46OO5)cc2)cc1Cl | 45.4% | 32.3% | 40.3% | 5.34 to 7.45 | < 10 µg/mL | 52.2% | 93.8% | 93.4% | 51.1% | 41.6% | 42.7% | 26.7% |
| C[C@H]1[C@@H](OCCOc2ccc(/C=C/C(=O)c3ccc(OCCO[C@H]4O[C@@H]5O[C@@]6(C)CC[C@H]7[C@H](C)CC[C@@H]([C@H]4C)[C@@]57OO6)cc3)cc2)O[C@@H]2O[C@@]3(C)CC[C@H]4[C@H](C)CC[C@@H]1[C@@]24OO3 | 49.5% | 47.8% | 44.2% | 5.34 to 7.45 | < 10 µg/mL | 49.1% | 87.9% | 85.6% | 45.1% | 45.8% | 47.6% | 40.9% |
| C[C@H]1[C@@H](OCCOc2ccc(/C=C/C(=O)c3ccc(Cl)s3)cc2)O[C@@H]2O[C@@]3(C)CC[C@H]4[C@H](C)CC[C@@H]1[C@@]24OO3 | 41.6% | 25.2% | 37.4% | 5.34 to 7.45 | < 10 µg/mL | 59.7% | 92.1% | 91.9% | 53.2% | 39.5% | 39.9% | 21.1% |
| C[C@@H]1CC[C@H]2[C@@H](C)C(=O)O[C@@H]3O[C@@]4(C)CC[C@@H]1[C@]32OO4 [ARTEMISININ] | 18.5% | 14.4% | 16% | – | – | 18% | 19.8% | 14.4% | 13% | 13.4% | 17.6% | 10.5% |
| COc1ccc(C(=O)/C=C/c2ccc(OCCO[C@H]3O[C@@H]4O[C@@]5(C)CC[C@H]6[C@H](C)CC[C@@H]([C@H]3C)[C@@]46OO5)cc2)c(OC)c1 | 74.1% | 28.9% | 47.4% | 5.34 to 7.45 | < 10 µg/mL | 46.8% | 89.5% | 89.3% | 44.1% | 63.3% | 49.8% | 27.3% |
| C[C@H]1[C@@H](OCCOc2ccc(/C=C/C(=O)c3cc4ccccc4o3)cc2)O[C@@H]2O[C@@]3(C)CC[C@H]4[C@H](C)CC[C@@H]1[C@@]24OO3 | 43.6% | 32% | 42.5% | 5.34 to 7.45 | < 10 µg/mL | 62.3% | 88.7% | 84.6% | 52.4% | 37.6% | 48.5% | 29.9% |
| C[C@H]1[C@@H](OCCOc2cccc(C(=O)/C=C/c3cn(CCO[C@H]4O[C@@H]5O[C@@]6(C)CC[C@H]7[C@H](C)CC[C@@H]([C@H]4C)[C@@]57OO6)c4ccccc34)c2)O[C@@H]2O[C@@]3(C)CC[C@H]4[C@H](C)CC[C@@H]1[C@@]24OO3 | 37.8% | 28.7% | 46.3% | 5.34 to 7.45 | < 10 µg/mL | 49.4% | 83.2% | 81.5% | 47.1% | 36.2% | 48.7% | 25.4% |
| CCOc1cc(/C=C/C(=O)c2ccc(OCCO[C@H]3O[C@@H]4O[C@@]5(C)CC[C@H]6[C@H](C)CC[C@@H]([C@H]3C)[C@@]46OO5)cc2)ccc1O | 36.3% | 28.2% | 55.1% | 5.34 to 7.45 | < 10 µg/mL | 49.8% | 84.1% | 80.8% | 49.4% | 27.4% | 58.9% | 25.5% |
